According to PMC3213326 (Molecular cancer therapeutics, 2011):
pIC50: −log10 of the molar value.

Key:
DLD-1 cells = test: Cell viability assay; format: cell-based, human; details: 48 h; for effect on proliferation of DLD-1 cells: various concentrations
Method in brief: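 DLD-1 cells were plated at 10⁴ per well in 96-well plates. They were dosed at once with increasing concentrations of test compound in DMSO (final 0.4%) or with DMSO alone. After 48 h, viability was read by Cell-Titer Glo luminescence. The DMSO control was set to 100%. Runs were done in triplicate, and IC50 came from a nonlinear sigmoidal dose-response fit.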

[1] = test system: NCI-60 panel of human cancer cell lines; test: NCI-60 panel screen; format: cell-based; details: 10 µM
leukemia cell lines = test: NCI-60 panel screen, leukemia lines; format: cell-based, human; details: 10 µM
KLF5 [2] = test: Western blot of endogenous KLF5 levels in IEC-6 cells; format: cell-based, rat; details: wide range of concentrations
EGR1 = test: Western blot of EGR1 in DLD-1 cells; format: cell-based, human; details: DLD-1, 10 µM, 24 h
Method in brief: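 DLD-1 cells were seeded at 2 × 10⁵ per well in 1 ml medium. At 24 h after seeding they were given test compound in DMSO or DMSO alone for 24 h. Lysates were made in Laemmli buffer, separated by polyacrylamide gel electrophoresis and transferred to nitrocellulose. Membranes were probed with rabbit anti-EGR1, and scanned films were quantified by densitometry.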

[3] = test system: KM12 colon cancer cell line; test: NCI-60 panel screen, KM12; format: cell-based, human; details: 10 µM, cell line highly expressing KLF5
KLF5 [4] = test: Western blot of endogenous KLF5 protein levels in DLD-1 cells; format: cell-based, human; details: 24 h; for effect on endogenous KLF5 levels: DLD-1, 10 µM
Method in brief: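 DLD-1 cells were seeded at 2 × 10⁵ per well in 1 ml medium. At 24 h after seeding they were treated with 5 or 10 µM test compound in DMSO, or with DMSO alone, for 24 h. Cells were lysed in Laemmli buffer, run on polyacrylamide gel and transferred to nitrocellulose. Blots were probed with rabbit polyclonal anti-KLF5 (residues 95–111) and mouse monoclonal anti-β-actin, and scanned films were quantified by densitometry.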

For `CN(C(=O)COC(=O)/C=C/c1cccc([N+](=O)[O-])c1)C1CCS(=O)(=O)C1` (stereo not shown) [CID 5951923], the “effect on proliferation of DLD-1 cells” value (DLD-1 cells) was “inhibited proliferation of DLD-1 cells in a dose-dependent manner”, the “potency of inhibition in NCI-60 panel” value [1] was “potency was weak” and the “inhibition of leukemia cell lines” value (leukemia cell lines) was “inhibition in a number of leukemia cell lines”. For the same compound, the “effect on endogenous KLF5 levels in IEC-6 cells” value (KLF5 [2]) was “neither CIDs 4395011 nor 5951923 reduced endogenous KLF5 levels”, the “effect on EGR1” value (EGR1) was “downregulated EGR1” and the “inhibition of KM12 colon cancer cell line” value [3] was “poor inhibition”.
In the case of `CN(C(=O)CNC(=O)/C=C/c1cccc([N+](=O)[O-])c1)C1CCS(=O)(=O)C1` (stereo not shown) [compound 46931037], the “effect on endogenous KLF5 levels” value (KLF5 [4]) was “similarly affect KLF5 protein levels” and the “effect on EGR1” value (EGR1) was “downregulated EGR1”.
For `C[C@@H]1O[C@@H](O[C@H]2C[C@@H](O)[C@]3(CO)[C@H]4[C@H](O)C[C@]5(C)[C@@H](C6=CC(=O)OC6)CC[C@]5(O)[C@@H]4CC[C@]3(O)C2)[C@H](O)[C@H](O)[C@H]1O` [compound 439501], the “inhibitory effect on KLF5 levels relative to the other three tested compounds” value (KLF5 [4]; DLD-1, 5 and 10 µM) was “more pronounced”, the “effect on proliferation of DLD-1 cells” value (DLD-1 cells) was “inhibited proliferation of DLD-1 cells in a dose-dependent manner” and the pIC50 (DLD-1 cells; read-out: IC50 for DLD-1 proliferation (cell viability), Cell-Titer Glo) was 7.34.
With `CC1=CCCC2(C)C(CCC2(O)CN(CCc2cccs2)S(=O)(=O)c2cccs2)c2ccc(cc2C(=O)Cc2c(F)cccc2Cl)CC(O)CC1` (stereo not shown) [compound 4395011] the “effect on endogenous KLF5 levels in IEC-6 cells” value (KLF5 [2]) was “neither CIDs 4395011 nor 5951923 reduced endogenous KLF5 levels”.
With `CN(C(=O)CNC(=O)/C=C/c1cccc(Cl)c1)C1CCS(=O)(=O)C1` (stereo not shown) [compound 46931043] the “effect on endogenous KLF5 levels” value (KLF5 [4]) was “similarly affect KLF5 protein levels”.
